Screening data deposited in PubChem BioAssay by The Scripps Research Institute Molecular Screening Center.
This is a sample that favours compounds with a hit; in the whole collection about 2.3% have one here.
V1R ag counter: counter-screen for oxytocin receptor agonists: human V1a receptor agonists | P37288 | CHO-V1R cells, Fluo-8 calcium fluorescence, agonist mode; 0% DMSO, 100% 3 nM vasopressin | activation, % at 3 µM | hit rate 0.25% among 320,000;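 active means activation above the mean activation of all tested compounds plus 3 SD, per screening run, cut at about 20% in these data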;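 further: signal is peak over basal fluorescence ratio across a 100 second FLIPR read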
OXTR potentiator: potentiates the human oxytocin receptor response | hit rate 0.061% among 320,000 | CHO-OTR cells, Fluo-8 calcium fluorescence, potentiator mode; 0% = oxytocin EC15, 100% = EC100 | P30559 | activation, % at 3 µM;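 active means activation above that plate's cutoff, the mean activation of tested compounds plus 3 SD, cut at about 6.6% in these data, passing the limit was not always enough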;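 further: 100% uses oxytocin at 75 nM as the full agonist control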
Target sequence (P30559 whole entry, looked up): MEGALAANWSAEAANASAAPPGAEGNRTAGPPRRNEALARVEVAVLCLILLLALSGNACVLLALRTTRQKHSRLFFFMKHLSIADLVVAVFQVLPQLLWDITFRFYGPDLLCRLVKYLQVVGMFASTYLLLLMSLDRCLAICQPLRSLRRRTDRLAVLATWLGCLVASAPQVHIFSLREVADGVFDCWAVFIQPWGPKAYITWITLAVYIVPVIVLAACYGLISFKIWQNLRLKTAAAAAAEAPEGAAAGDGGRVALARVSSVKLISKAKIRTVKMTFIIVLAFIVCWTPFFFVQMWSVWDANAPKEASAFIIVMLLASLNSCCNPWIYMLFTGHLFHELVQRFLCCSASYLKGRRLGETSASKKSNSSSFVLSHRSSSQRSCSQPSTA
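Dosing: Single dose, 3.0 µM nominal final compound concentration | Material: Human OTR in CHO cells | Technique: Kinetic Fluo-8 calcium fluorescence | Benchmarks: EC15 oxytocin alone as 0%, 75 nM oxytocin as 100% | Probe or stimulus: Oxytocin at about EC15, sub-maximal agonist stimulus | Incubation: Compound 6 min at room temperature before oxytocin, 100 s read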
TAAR1 antag: antagonists of human TAAR1; Q96RJ0; CHO RD-HGA16 TAAR1, Fluo-8 calcium fluorescence, antagonist; inhibition, % at 3 µM; hit rate 1.5% among 360,000; AID 624466;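 active means inhibition above a per-plate cutoff, the mean inhibition of test compounds on that plate plus 3 SD, cut at about 49% in these data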;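 further: 0% = DMSO plus EC80 beta-PEA response and 100% = DMSO alone without agonist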
Target sequence (Q96RJ0 whole entry, looked up): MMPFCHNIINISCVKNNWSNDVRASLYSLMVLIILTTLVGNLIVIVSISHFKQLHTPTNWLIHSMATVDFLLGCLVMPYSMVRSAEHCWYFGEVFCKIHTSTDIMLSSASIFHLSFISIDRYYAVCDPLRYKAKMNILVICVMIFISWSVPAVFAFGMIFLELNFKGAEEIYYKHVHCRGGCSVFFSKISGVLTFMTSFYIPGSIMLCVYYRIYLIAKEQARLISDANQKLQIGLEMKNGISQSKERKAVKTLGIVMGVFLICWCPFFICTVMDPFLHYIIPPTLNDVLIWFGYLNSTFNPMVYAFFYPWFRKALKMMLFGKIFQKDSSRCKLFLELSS
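Test system – hTAAR1-expressing CHO RD-HGA16 cells, Gα16-coupled · Also added – β-PEA at EC80 concentration, post-compound challenge · Compound – 3 µM, single point · Incubation – dye loading 75 min at 37 °C, then 30 min room temperature · Measured by – Fluo-8 intracellular calcium dye fluorescence, real-time kinetic reads · Benchmarks – vehicle and agonist controls · Replicates – singlicate, one well per test compound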
TAAR1 agonist: agonists of human TAAR1. CHO RD-HGA16 TAAR1, Fluo-8 calcium fluorescence; vehicle wells 0%, saturating PEA agonist 100%. activation, % at 3 µM. hit rate 0.99% among 360,000. AID 624467;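 active means activation above the mean activation of all test compounds in the run plus 3 SD, cut at about 38% in these data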
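System: CHO-derived RD-HGA16 cells with stable Gα16 and human TAAR1. Times: 17-24 h plating, Fluo-8 75 min 37 °C, 30 min RT. Measured by: calcium-sensitive Fluo-8 signal, excitation 470-495, emission 515-575 nm. Read-out basis: % activation relative to PEA EC100 response. Control set: DMSO and PEA EC100. Repeats: no replicates (n 1).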
OXTR ag: agonists of human oxytocin receptor; activation, % at 3 µM; P30559; CHO-OTR cells, Fluo-8 calcium fluorescence; normalized: DMSO 0%, oxytocin 100%; AID 2435; hit rate 0.32% among 320,000;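 active means activation above the mean of all tested compounds plus 3 SD, cutoff set per screening run, cut at about 20% in these data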;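 further: peak over basal fluorescence ratio from a 100 s FLIPR kinetic read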
TAAR1 ag confirm: human TAAR1 agonism, confirmed; hit rate 82% among 2,400; shares compounds with TAAR1 agonist; AID 651783; activation, % at 3 µM; CHO RD-HGA16 TAAR1, Fluo-8 calcium fluorescence; scaled: DMSO 0%, maximal phenethylamine 100%;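 active means activation above a cutoff set at the run's mean compound activation plus 3 SD, cut at about 39% in these data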
Ga16 ag counter: counter-screen for TAAR1 agonists: nonselective agonists in parental cells. CHO-Ga16 parental, Fluo-8 calcium fluorescence; normalized to maximal ATP response, DMSO zero. activation, % at 3 µM. hit rate 50% among 2,400. shares compounds with TAAR1 agonist;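 active means activation above the run cutoff, the mean activation over all tested wells plus 3 SD, cut at about 12% in these data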;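 further: 0% = DMSO wells and 100% = maximal ATP response on the peak over basal ratio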
TAAR1 desensitize: TAAR1 response desensitization, agonist counter-screen | AID 651951 | CHO RD-HGA16 hTAAR1, Fluo-8 calcium, beta-PEA response inhibition | shares compounds with TAAR1 agonist | inhibition, % at 3 µM | hit rate 46% among 2,400;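 active means inhibition above the run cutoff, the mean inhibition of all test compounds plus 3 SD, cut at about 49% in these data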;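 further: beta-PEA stimulus applied at its EC80; loss of beta-PEA calcium signal after compound pretreatment read as receptor desensitization; 0% = DMSO with beta-PEA at EC80 and 100% = DMSO alone without agonist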
Ga16 nonsel ant: nonselective Ga16 antagonism, counter-screen; shares compounds with TAAR1 agonist; CHO-Ga16 ATP-induced calcium, Fluo-8 fluorescence; inhibition, % at 3 µM; AID 651952; hit rate 39% among 2,400;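 active means inhibition above the plate's mean compound inhibition plus 3 SD, computed per plate, cut at about 22% in these data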;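 further: 0% = EC80 ATP with DMSO and 100% = DMSO wells without ATP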
An asterisk follows results filed as active; / = not tested or not shown.

SMILES | V1R ag counter | OXTR potentiator | TAAR1 antag | TAAR1 agonist | OXTR ag | TAAR1 ag confirm | Ga16 ag counter | TAAR1 desensitize | Ga16 nonsel ant
Cc1ccc(-c2nnn(CC(=O)NCCc3ccc4c(c3)OCO4)n2)cc1 | -0.3 | -5.6 | 67.3* | 77.7* | 0.0 | 47.4* | 10.3 | 22.6 | 16.0
COc1ccc(C(C)c2cc3c(cc2OCC(=O)O)OCO3)cc1 (stereo unspecified) | / | / | -4.6 | -0.7 | / | / | / | / | /
CC(C)c1ccc(N2C(=O)/C(=C/N(C)C)SC2=S)cc1 | 24.8* | -18.9 | 48.9* | 58.6* | 37.6* | 57.6* | 56.5* | 50.5* | 65.0*
COc1ccc(OC)c(-c2oc3ccccc3c(=O)c2O)c1 | -0.8 | -15.3 | -5.1 | 1.3 | -1.9 | / | / | / | /
CCCN(C(=O)CCNC(=O)c1ccc(Cl)cc1)c1c(N)n(Cc2ccccc2)c(=O)[nH]c1=O | 0.2 | -3.1 | -8.1 | 0.2 | 0.2 | / | / | / | /
CCn1c(=O)c(C(=O)Nc2ccccc2)c(O)c2ccccc21 | 2.4 | -6.5 | -8.4 | 3.5 | -0.8 | / | / | / | /
NC(=O)c1cccc(Nc2nc(C(N)CCc3ccccc3)cs2)n1 (stereo unspecified) | / | / | 1.8 | 3.4 | / | / | / | / | /
C=CCNc1ncnc2c1[nH]c1ccccc12 | 5.3 | -9.5 | -4.7 | 2.7 | 6.4 | / | / | / | /
CCCC1=NN2C(=N)/C(=C\c3cc(C)n(Cc4ccccc4)c3C)C(=O)N=C2S1 | 43.4* | -18.1 | 100.6* | 117.1* | 48.1* | 110.9* | 96.3* | 106.2* | 100.3*
CC(C)c1onc(C(=O)NCCc2ccccc2)c1[N+](=O)[O-] | 0.1 | -4.3 | / | / | -1.0 | / | 1.2 | / | 6.5
COc1ccc(S(=O)(=O)NNC(=S)NCCc2ccccc2)c(OC)c1 | -0.6 | -5.4 | -30.1 | 49.4* | -0.1 | 16.8 | 0.8 | 3.2 | 6.2
CC(=O)CC(=O)O[C@@H]1C=C[C@H](NC(=O)OC(C)(C)C)C1 | / | / | -3.2 | 1.4 | / | / | / | / | /
O=C(CN1CCN(Cc2ccc3c(c2)OCO3)CC1)Nc1ccc2c(c1)OCO2 | 1.2 | 2.2 | -10.7 | 17.9 | 0.7 | / | / | / | /
CCOC(=O)C(NCCc1ccccc1)(NC(C)=O)C(F)(F)F (stereo unspecified) | 0.8 | -7.2 | / | / | -0.4 | / | 1.0 | / | 2.8
COC(=O)c1ccc(COc2ccc(-c3nn[nH]n3)cc2)cc1 | 2.4 | -6.1 | 17.3 | 50.7* | 1.8 | 16.2 | 11.1 | 10.4 | 6.8
CC(C)[C@H](NC(=O)C1CCCC1)C(=O)N1CCC[C@H]1C(=O)NCCc1ccccc1Cl | / | / | 75.0* | 86.9* | / | 85.4* | -1.4 | 86.8* | 3.2
Cn1c(=O)c(NCCO)c2c3c(cccc31)C(=O)c1ccccc1-2 | 569.1* | -21.9 | 57.7* | 285.0* | 521.5* | 51.5* | 157.8* | 37.1 | 48.2*
O=C(CSc1nnc(-c2ccncc2)n1-c1ccc(F)cc1)NNC(=O)c1cccc(O)c1 | 0.1 | -12.7 | -25.6 | 2.3 | -2.1 | / | / | / | /
Cc1ccc(S(=O)(=O)N2C3CCCCC3O[C@H]2CC(=O)c2cccs2)cc1 (stereo partly specified) | / | / | -30.8 | 2.9 | / | / | / | / | /
Cc1ccc(NC(=O)COC(=O)c2ccc3c(c2)C(=O)N(CCc2ccccc2)C3=O)c(C)c1 | 0.4 | -5.2 | 13.7 | 76.8* | 0.1 | 63.7* | 3.7 | 18.2 | -2.3
CN1Cc2cccc3c2C(Cc2ccccc2S3)C1 (stereo unspecified) | -0.5 | 0.7 | -21.7 | 59.0* | -1.6 | 61.1* | 4.6 | 19.3 | 5.6
C[C@H](NC(=O)c1[nH]cnc1C(=O)N[C@H](C)c1ccccc1)c1ccccc1 | 2.1 | -7.1 | 24.5 | 46.7* | 3.9 | 41.5* | 9.9 | 16.5 | 6.3
C/C(=N\NC(=O)CC1N=C(Cc2ccccc2)NNC1=O)c1ccc(Br)cc1 (stereo unspecified) | 0.0 | 0.3 | -35.0 | -0.3 | -2.5 | / | / | / | /
CC1(C)CC(=O)C(C=NCCc2ccc(O)cc2)=C(O)C1 | -0.4 | 2.3 | 31.7 | 66.2* | -0.2 | 106.2* | -0.5 | 79.3* | -3.7
Cc1ccc(NC(=O)COC(=O)CCc2c(C)nc3ncnn3c2C)cc1C | -0.7 | 2.3 | 6.6 | 3.8 | -1.0 | / | / | / | /
SMILES | V1R ag counter | OXTR potentiator | TAAR1 antag | TAAR1 agonist | OXTR ag | TAAR1 ag confirm | Ga16 ag counter | TAAR1 desensitize | Ga16 nonsel ant
Cc1nn(Cc2ccccc2Cl)c(C)c1NC(=O)c1cc(-c2ccc(F)cc2)on1 | 3.1 | -5.7 | 63.0* | 55.0* | 1.1 | 21.2 | 8.3 | 52.6* | 26.0*
COCCCN1C(=O)c2ccc(C(=O)OCC(=O)NCCc3ccccc3)cc2C1=O | 0.8 | -3.3 | 3.3 | 0.4 | 1.3 | / | / | / | /
COc1cc(OC)cc(C(=O)NNC(=O)CNC(=O)c2cccs2)c1 | 0.9 | -3.8 | -18.3 | 2.8 | 1.1 | / | / | / | /
CCc1ccc(/C=N/NC(=O)c2nnn(-c3nonc3N)c2C(C)C)cc1 | 47.4* | -5.9 | 80.2* | 132.9* | 55.3* | 133.6* | 101.3* | 96.1* | 59.2*
COc1ccc(Br)cc1/C(C)=N/NC1=NCCN1 | 5.8 | -13.6 | -3.0 | 17.6 | 9.2 | / | / | / | /
O=C(NCCc1ccccc1)C(=O)NCC1CCCN1S(=O)(=O)c1cccs1 (stereo unspecified) | 0.6 | -16.0 | 68.7* | 88.7* | -0.7 | 98.0* | 9.1 | 94.6* | 26.6*
CCn1c(=O)c(=O)[nH]c2cc(C(=O)N(C)Cc3ccc(OC)c(F)c3)ccc21 | 0.0 | 2.1 | -22.4 | -0.6 | 0.9 | / | / | / | /
